# Experimental data reported in ChEMBL document CHEMBL4346663, “N-Cinnamoylanthranilates as human TRPA1 modulators: Structure-activity relationships and channel binding sites” (Eur J Med Chem, 2019).
# Calls of active or inactive are those of the source. No cut-off for these calls is given here.
# Tests used:
# [1] = target: T1, Transient receptor potential cation channel subfamily A member 1 (Homo sapiens, UniProt O75762); assay: Antagonist activity at human TRPA1 expressed in HEK293 cells assessed as increase in calcium influx at 100 uM incubated for 10 mins prior to CA addition by Fluo-4-AM dye based fluorescence assay relative to CA; assay type: cell-based; set-up: scale not given: the % may be the effect or the level left
# T1 sequence (O75762 whole entry): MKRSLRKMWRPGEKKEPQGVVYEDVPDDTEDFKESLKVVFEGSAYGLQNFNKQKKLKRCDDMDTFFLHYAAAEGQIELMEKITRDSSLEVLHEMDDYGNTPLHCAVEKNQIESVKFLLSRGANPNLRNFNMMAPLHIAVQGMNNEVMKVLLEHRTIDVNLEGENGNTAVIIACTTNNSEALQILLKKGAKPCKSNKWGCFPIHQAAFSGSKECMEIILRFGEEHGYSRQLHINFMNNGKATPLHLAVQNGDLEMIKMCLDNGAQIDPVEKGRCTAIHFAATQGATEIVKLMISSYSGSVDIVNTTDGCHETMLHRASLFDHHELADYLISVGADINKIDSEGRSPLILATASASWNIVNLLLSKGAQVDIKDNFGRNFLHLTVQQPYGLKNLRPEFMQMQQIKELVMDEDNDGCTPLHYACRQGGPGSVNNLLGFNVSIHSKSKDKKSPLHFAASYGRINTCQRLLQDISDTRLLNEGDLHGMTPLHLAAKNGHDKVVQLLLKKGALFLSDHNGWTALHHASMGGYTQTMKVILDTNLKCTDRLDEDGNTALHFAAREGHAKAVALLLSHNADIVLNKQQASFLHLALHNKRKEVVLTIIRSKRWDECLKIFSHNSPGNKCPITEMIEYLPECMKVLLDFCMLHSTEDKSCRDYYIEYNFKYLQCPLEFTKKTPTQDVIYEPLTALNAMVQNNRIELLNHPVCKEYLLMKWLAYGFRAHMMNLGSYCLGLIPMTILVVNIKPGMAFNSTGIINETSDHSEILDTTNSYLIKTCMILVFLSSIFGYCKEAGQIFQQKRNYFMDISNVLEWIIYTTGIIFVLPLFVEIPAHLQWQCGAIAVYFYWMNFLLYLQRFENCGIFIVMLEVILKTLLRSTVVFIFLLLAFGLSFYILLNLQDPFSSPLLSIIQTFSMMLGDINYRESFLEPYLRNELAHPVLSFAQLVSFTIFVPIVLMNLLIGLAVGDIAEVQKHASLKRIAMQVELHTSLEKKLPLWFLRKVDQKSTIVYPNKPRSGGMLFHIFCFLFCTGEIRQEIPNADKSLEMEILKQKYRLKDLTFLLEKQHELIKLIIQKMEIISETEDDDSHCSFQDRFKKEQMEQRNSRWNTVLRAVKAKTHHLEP
# Procedure, shortened: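 hTRPA1-HEK293 cells loaded with Fluo-4AM (2 µM). Compound pre-incubated 10 min, then cinnamaldehyde standard agonist added. FlexStation read, ex 485/em 538 nm. ΔRFU normalized to the CA response set at 100 % after DMSO vehicle subtraction. N = 3. logIC50 taken from dose-response fits.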
# [2] = Dissociation constant, pKa of the compound at pH 7.4; assay type: physicochemical
# [3] = target: T2, Transient receptor potential cation channel subfamily M member 8 (Homo sapiens, UniProt Q7Z2W7); assay: Agonist activity at human TRPM8 expressed in HEK293 cells assessed as increase in calcium influx at 100 uM by Fluo-4-AM dye based fluorescence assay relative to calcimycin; assay type: cell-based
# Procedure, shortened: (§1)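 Stably transfected hTRPA1- or hTRPM8-HEK293 cells on poly-D-lysine plates for 48 h, loaded with Fluo-4AM (2 µM, 45 min, dark, room temperature), in isotonic HEPES buffer pH 7.4. FlexStation 240 s run: 20 s baseline, compound added, calcimycin added at 180 s. ΔRFU expressed as % calcimycin, DMSO-subtracted. Screening N = 3. Dose-response curves fitted for logEC50 (N = 3 in duplicate or triplicate).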
# Target sequence in this assay (Q7Z2W7 whole entry, looked up): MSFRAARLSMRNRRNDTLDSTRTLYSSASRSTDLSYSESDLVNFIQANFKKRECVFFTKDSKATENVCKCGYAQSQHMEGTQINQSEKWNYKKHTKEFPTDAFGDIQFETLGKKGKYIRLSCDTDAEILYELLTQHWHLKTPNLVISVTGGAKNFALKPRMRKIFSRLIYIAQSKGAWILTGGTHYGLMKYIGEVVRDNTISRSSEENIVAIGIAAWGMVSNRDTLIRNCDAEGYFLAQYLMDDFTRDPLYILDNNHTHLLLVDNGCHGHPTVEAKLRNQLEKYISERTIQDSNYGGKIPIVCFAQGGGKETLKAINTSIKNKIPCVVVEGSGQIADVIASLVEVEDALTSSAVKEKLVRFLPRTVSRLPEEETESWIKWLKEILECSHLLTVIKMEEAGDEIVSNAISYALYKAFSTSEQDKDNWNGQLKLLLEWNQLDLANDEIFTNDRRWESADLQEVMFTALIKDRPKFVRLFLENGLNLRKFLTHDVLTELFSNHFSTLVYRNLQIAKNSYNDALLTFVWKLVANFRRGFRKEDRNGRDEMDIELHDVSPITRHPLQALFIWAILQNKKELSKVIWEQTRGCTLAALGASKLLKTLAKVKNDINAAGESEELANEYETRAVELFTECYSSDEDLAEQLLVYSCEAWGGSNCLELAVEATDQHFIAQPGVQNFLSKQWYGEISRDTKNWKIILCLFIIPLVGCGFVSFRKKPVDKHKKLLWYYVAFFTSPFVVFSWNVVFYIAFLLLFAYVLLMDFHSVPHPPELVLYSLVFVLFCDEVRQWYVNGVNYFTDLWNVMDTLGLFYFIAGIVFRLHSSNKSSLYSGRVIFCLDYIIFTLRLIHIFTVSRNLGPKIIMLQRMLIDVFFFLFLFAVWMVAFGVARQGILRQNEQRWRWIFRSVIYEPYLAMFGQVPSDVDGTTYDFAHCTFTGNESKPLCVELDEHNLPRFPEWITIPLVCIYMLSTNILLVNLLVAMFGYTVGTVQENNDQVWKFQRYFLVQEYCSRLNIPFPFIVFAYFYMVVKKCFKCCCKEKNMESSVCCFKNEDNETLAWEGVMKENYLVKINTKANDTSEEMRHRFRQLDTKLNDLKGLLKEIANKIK
# [4] = target: T2, Transient receptor potential cation channel subfamily M member 8; assay: Agonist activity at human TRPM8 expressed in HEK293 cells assessed as increase in calcium influx at 30 uM by Fluo-4-AM dye based fluorescence assay relative to calcimycin; assay type: cell-based; procedure, shortened: as §1
# Target sequence in this assay (Q7Z2W7 whole entry, looked up): as above
# [5] = target: T1, Transient receptor potential cation channel subfamily A member 1; assay: Agonist activity at human TRPA1 expressed in HEK293 cells assessed as increase in calcium influx at 30 uM by Fluo-4-AM dye based fluorescence assay relative to calcimycin; assay type: cell-based; procedure, shortened: as §1
# [6] = target: T2, Transient receptor potential cation channel subfamily M member 8; assay: Antagonist activity at human TRPM8 expressed in HEK293 cells assessed as increase in calcium influx at 100 uM incubated for 10 mins prior to WS5 challenge by Fluo-4-AM dye based fluorescence assay relative to WS5; assay type: cell-based; set-up: scale not given: the % may be the effect or the level left
# Procedure, shortened: (§2)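 hTRPM8-HEK293 cells loaded with Fluo-4AM (2 µM, 45 min). Test compound pre-incubated 10 min before WS5 standard agonist. FlexStation fluorescence at 485/538 nm. ΔRFU given as % of WS5 response after DMSO vehicle subtraction. N = 3. IC50 from dose-response curves.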
# Target sequence in this assay (Q7Z2W7 whole entry, looked up): as above
# [7] = target: T1, Transient receptor potential cation channel subfamily A member 1; assay: Antagonist activity at human TRPA1 expressed in HEK293 cells assessed as inhibition of CA-induced increase in calcium influx incubated for 10 mins prior to CA addition by Fluo-4-AM dye based fluorescence assayy; assay type: cell-based
# [8] = tested on: Transient receptor potential cation channel subfamily A member 1 (Homo sapiens), O75762 [F909A]; assay: Agonist activity at human TRPA1 Phe909Ala mutant expressed in HEK293 cells assessed as Ca2+ influx at 10 uM by fluorescence assay; assay type: cell-based
# Chain of Transient receptor potential cation channel subfamily A member 1 (Homo sapiens), O75762 [F909A] (O75762 whole entry F909A): as the sequence (O75762 whole entry) above, with F909A counted along it
# Procedure, shortened: (§3)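 HEK293 cells stably expressing hTRPA1 point mutants (C621A, F909A or F944A), single-cell cloned under G418 selection. Cells plated on poly-D-lysine for 48 h, loaded with Fluo-4AM 2 µM for 45 min at room temperature. FlexStation read (ex 485/em 538 nm): 20 s baseline, compound added, calcimycin added at 180 s. Response expressed as % calcimycin from ΔRFU, vehicle-subtracted, and compared with wild-type hTRPA1 cells.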
# [9] = target: T1, Transient receptor potential cation channel subfamily A member 1; assay: Agonist activity at human TRPA1 expressed in HEK293 cells assessed as increase in calcium influx at 3 uM by Fluo-4-AM dye based fluorescence assay relative to calcimycin; assay type: cell-based; procedure, shortened: as §1
# [10] = target: T1, Transient receptor potential cation channel subfamily A member 1; assay: Antagonist activity at human TRPA1 expressed in HEK293 cells assessed as increase in calcium influx at 3 uM incubated for 10 mins prior to CA challenge by Fluo-4-AM dye based fluorescence assay […]; assay type: cell-based; set-up: scale not given: the % may be the effect or the level left
# [11] = target: T2, Transient receptor potential cation channel subfamily M member 8; assay: Antagonist activity at human TRPM8 expressed in HEK293 cells assessed as increase in calcium influx at 3 uM incubated for 10 mins prior to WS5 challenge by Fluo-4-AM dye based fluorescence assay relative to WS5; assay type: cell-based; set-up: scale not given: the % may be the effect or the level left; procedure, shortened: as §2
# Target sequence in this assay (Q7Z2W7 whole entry, looked up): as the sequence (Q7Z2W7 whole entry, looked up) above
# [12] = target: T2, Transient receptor potential cation channel subfamily M member 8; assay: Agonist activity at human TRPM8 expressed in HEK293 cells assessed as increase in calcium influx at 3 uM by Fluo-4-AM dye based fluorescence assay relative to calcimycin; assay type: cell-based; procedure, shortened: as §1
# Target sequence in this assay (Q7Z2W7 whole entry, looked up): as above
# [13] = target: T1, Transient receptor potential cation channel subfamily A member 1; assay: Agonist activity at human TRPA1 expressed in HEK293 cells assessed as increase in calcium influx by Fluo-4-AM dye based fluorescence assay; assay type: cell-based; settings: for EC50: read-out: EC50; procedure, shortened: as §1
# [14] = tested on: Transient receptor potential cation channel subfamily A member 1 (Homo sapiens), O75762 [F944A]; assay: Agonist activity at human TRPA1 Phe944Ala mutant expressed in HEK293 cells assessed as Ca2+ influx at 30 uM by fluorescence assay; assay type: cell-based; procedure, shortened: as §3
# Chain of Transient receptor potential cation channel subfamily A member 1 (Homo sapiens), O75762 [F944A] (O75762 whole entry F944A): as the sequence (O75762 whole entry) above, with F944A counted along it
# [15] = tested on: Transient receptor potential cation channel subfamily A member 1 (Homo sapiens), O75762 [F944A]; assay: Agonist activity at human TRPA1 Phe944Ala mutant expressed in HEK293 cells assessed as Ca2+ influx at 10 uM by fluorescence assay; assay type: cell-based; procedure, shortened: as §3
# [16] = tested on: Transient receptor potential cation channel subfamily A member 1 (Homo sapiens), O75762 [F909A]; assay: Agonist activity at human TRPA1 Phe909Ala mutant expressed in HEK293 cells assessed as Ca2+ influx at 30 uM by fluorescence assay; assay type: cell-based; procedure, shortened: as §3
# [17] = tested on: Transient receptor potential cation channel subfamily A member 1 (Homo sapiens), O75762 [F909A]; assay: Agonist activity at human TRPA1 Phe909Ala mutant expressed in HEK293 cells assessed as Ca2+ influx at 100 uM by fluorescence assay; assay type: cell-based
# Procedure, shortened: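 HEK293 cells stably expressing hTRPA1 point mutants, made by FuGENE 6 transfection, G418 (0.5 mg ml-1) selection and single-cell cloning, grown in DMEM with 25 mM HEPES, 10% FBS and geneticin. Ca2+ influx was read by Fluo dye fluorescence at room temperature, with calcimycin added at the end. Response was ΔRFU as % of calcimycin, with the DMSO vehicle subtracted.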
# [18] = target: T2, Transient receptor potential cation channel subfamily M member 8; assay: Antagonist activity at human TRPM8 expressed in HEK293 cells assessed as inhibition in WS5-induced increase in calcium influx incubated for 10 mins prior to WS5 challenge by Fluo-4-AM dye based fluorescence assay; assay type: cell-based; procedure, shortened: as §2
# Target sequence in this assay (Q7Z2W7 whole entry): as the sequence (Q7Z2W7 whole entry, looked up) above
Structure (SMILES),Activity [1] [%],pKa [2],Activity [3],Activity [4],Activity [5] [%],Activity [6] [%],Activity [9] [%],Activity [11] [%],other results
COc1ccc(/C=C/C(=O)Nc2ccccc2C(=O)O)cc1OC,56,3.5,inactive,inactive,6,65,,,IC50 [7]: 126 µM
C=CCN=C=S,,,,,,,,,Activity [8]: Active
COC(=O)c1ccccc1NC(=O)/C(C)=C/c1ccccc1,,13.9,,,,,49,30,Activity [10]: 73%
COC(=O)c1ccccc1NC(=O)/C(=C/c1ccccc1)c1ccccc1,,13.9,,,,,63,48,Activity [12]: 23%; Activity [10]: 51%
CCCCCc1ccc(/C=C/C(=O)Nc2ccccc2C(=O)O)cc1,,,,,,,,,EC50 [13]: 28 µM; Activity [14]: Active; Activity [15]: inactive; Activity [16]: Active; Activity [8]: Active
O=C(/C=C/c1ccc(O)c(O)c1)Nc1ccccc1C(=O)O,,3.5,inactive,,,,,,
NC(=O)c1cccc(-c2cccc(OC(=O)NC3CCCCC3)c2)c1 [URB-597],,,,,,,,,EC50 [13]: 0.1 µM; Activity [17]: Active
C/C(=C\c1ccccc1)C(=O)Nc1ccccc1C(=O)O,29,3.5,inactive,inactive,33,28,,,EC50 [13]: 133 µM; Activity [14]: inactive; IC50 [18]: 27 µM; Activity [16]: Active
Cc1ccc(/C=C/C(=O)Nc2ccccc2C(=O)O)cc1,40,3.5,inactive,inactive,30,48,,,EC50 [13]: 149 µM; Activity [14]: inactive; Activity [16]: Active
COC(=O)c1ccccc1NC(=O)/C=C/c1ccc(Cl)cc1,,13.8,,,,,45,70,
Cc1ccc(C(C)C)c(O)c1,,,,,,,,,Activity [17]: Active
COC(=O)c1ccccc1NC(=O)/C=C/c1ccc(C)cc1,,13.9,,,,,28,88,
COc1ccccc1/C=C/C(=O)Nc1ccccc1C(=O)O,14,3.4,inactive,inactive,33,32,,,EC50 [13]: 75 µM; IC50 [18]: 41 µM; IC50 [7]: 51 µM
COC(=O)c1ccccc1NC(=O)/C=C/c1ccc(OC(C)=O)c(OC(C)=O)c1,,13.6,,,,,12,102,
COC(=O)c1ccccc1NC(=O)/C=C/c1ccc([N+](=O)[O-])cc1,,13.6,,,,,,,
O=C(O)[C@@H]1CCCN1C(=O)/C=C/c1ccccc1,79,3.2,inactive,inactive,5,65,,,
COC(=O)c1ccccc1NC(=O)/C=C/c1ccc(OC(C)=O)cc1,,13.8,,,,,10,84,
O=C(CCc1ccccc1)Nc1ccccc1C(=O)O,81,3.5,inactive,inactive,10,48,,,

Structure (SMILES),Activity [1] [%],pKa [2],Activity [3],Activity [4],Activity [5] [%],Activity [6] [%],Activity [9] [%],Activity [11] [%],other results
C=CC=O [ACROLEIN],,,,,,,,,EC50 [13]: 27 µM; Activity [14]: inactive; Activity [16]: Active
O=C(Nc1ccccc1C(=O)O)/C(=C/c1ccccc1)c1ccccc1,22,3.4,34%,14%,66,,,,EC50 [13]: 11 µM; Activity [8]: Active
COC(=O)c1ccccc1NC(=O)/C=C/c1ccc(F)cc1,,13.9,,,,,34,85,
COC(=O)c1ccccc1NC(=O)/C=C/c1ccc(C(F)(F)F)cc1,,13.7,,,,,29,81,
CCOc1cc(/C=C/C(=O)Nc2ccccc2C(=O)O)ccc1O,34,3.5,inactive,inactive,5,73,,,IC50 [7]: 106 µM
CN(C)c1ccc(/C=C/C(=O)Nc2ccccc2C(=O)O)cc1,,3.5,inactive,,,,,,
COC(=O)c1ccccc1NC(=O)/C=C/c1ccccc1Cl,,13.7,,,,,29,53,
COc1ccc(/C=C/C(=O)Nc2ccccc2C(=O)O)cc1,19,3.5,inactive,inactive,27,68,,,EC50 [13]: 49 µM; Activity [14]: inactive; Activity [16]: Active; IC50 [7]: 12 µM
COC(=O)c1ccccc1NC(=O)/C=C/c1ccc(Br)cc1,,13.8,,,,,41,79,
COC(=O)c1ccccc1NC(=O)/C=C/c1ccccc1,,13.9,,,,,22,61,Activity [12]: inactive; Activity [10]: inactive
Cc1ccc(C(C)C)cc1O [CARVACROL],,,,,,,,,EC50 [13]: 17 µM; Activity [14]: inactive; Activity [16]: inactive
COC(=O)c1ccccc1NC(=O)/C=C/c1ccc(N(C)C)cc1,,4.8,,,,,27,86,
O=C(O)C1CCCCN1C(=O)/C=C/c1ccccc1 (racemic),71,3.3,inactive,inactive,7,72,,,
COc1cccc(NC(=O)/C=C/c2ccc(Cl)cc2)c1,,,,,,,,,pEC50 [13]: inactive
O=C(/C=C/c1ccccc1)Nc1ccccc1C(=O)O,42,3.5,inactive,inactive,24,48,,,
CC(=C\c1ccc(Cl)cc1)/C(C)=N/O [AP18 5],,,,,,,,,IC50 [7]: 4 µM
O=C(/C=C/c1ccc([N+](=O)[O-])cc1)Nc1ccccc1C(=O)O,33,3.4,inactive,inactive,25,39,,,EC50 [13]: 219 µM
COc1ccc(CCC(=O)Nc2ccccc2C(=O)O)cc1,74,3.5,inactive,inactive,6,57,,,
